Results: ChEMBL document CHEMBL1135411, “Design and synthesis of a novel series of 1,2-disubstituted cyclopentanes as small, potent potentiators of 2-amino-3-(3-hydroxy-5-methyl-isoxazol-4-yl)propanoic acid (AMPA) receptors” (J Med Chem, 2002)

The compounds below were run against T1, Glutamate receptor 4 (Homo sapiens, UniProt P48058) (assay: Potentiation of responses mediated by 100 uM L-glutamate in transfected HEK293 cells expressing human homomeric iGluR4 flip receptors.).
Type: functional, cell-based
Procedure, shortened: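 Calcium influx was measured in confluent HEK293 cells stably expressing human homomeric iGluR4 flip, loaded 60 min with 20 µM Fluo3-AM in HEPES buffer (pH 7.1-7.3, 5 mM Ca2+). Compound at several concentrations preceded 100 µM glutamate by 5 min. Fluorescence was read before and 3 min after glutamate. Responses were scaled to 100 µM cyclothiazide, and EC50 was taken as the mean of at least three experiments.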

T1 sequence (P48058 whole entry): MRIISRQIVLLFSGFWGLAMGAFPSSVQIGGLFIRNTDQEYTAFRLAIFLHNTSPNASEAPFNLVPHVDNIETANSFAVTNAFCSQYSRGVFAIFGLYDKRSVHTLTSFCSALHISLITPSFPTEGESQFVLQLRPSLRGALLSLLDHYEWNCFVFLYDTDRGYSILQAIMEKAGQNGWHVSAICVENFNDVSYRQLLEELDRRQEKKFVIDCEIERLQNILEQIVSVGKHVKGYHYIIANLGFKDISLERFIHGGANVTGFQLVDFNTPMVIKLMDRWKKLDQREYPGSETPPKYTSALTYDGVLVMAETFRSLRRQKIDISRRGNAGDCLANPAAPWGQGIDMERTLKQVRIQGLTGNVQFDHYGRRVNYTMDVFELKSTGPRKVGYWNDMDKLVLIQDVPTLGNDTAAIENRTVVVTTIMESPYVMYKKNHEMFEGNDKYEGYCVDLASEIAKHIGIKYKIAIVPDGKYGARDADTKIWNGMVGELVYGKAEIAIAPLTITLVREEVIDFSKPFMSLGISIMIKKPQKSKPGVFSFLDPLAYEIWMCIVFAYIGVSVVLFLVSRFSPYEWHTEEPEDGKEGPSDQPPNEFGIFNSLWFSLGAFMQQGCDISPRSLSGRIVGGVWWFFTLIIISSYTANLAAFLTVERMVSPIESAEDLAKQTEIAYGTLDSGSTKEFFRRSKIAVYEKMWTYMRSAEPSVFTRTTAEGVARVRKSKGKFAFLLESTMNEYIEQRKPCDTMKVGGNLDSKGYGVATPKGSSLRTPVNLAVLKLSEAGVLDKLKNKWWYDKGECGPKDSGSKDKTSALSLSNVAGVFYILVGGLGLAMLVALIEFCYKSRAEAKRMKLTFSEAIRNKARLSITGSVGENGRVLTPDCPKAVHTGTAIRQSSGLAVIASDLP

Point of comparison: `CC(C)S(=O)(=O)N[C@H]1CCC[C@@H]1c1ccc(Br)cc1` (racemic), EC50 130 nM. Against it:
- Cc1ccc([C@H]2CCC[C@H]2NS(=O)(=O)C(C)C)cc1 (racemic) — 3.3-fold higher, 434 nM
- CC(C)S(=O)(=O)N[C@@H]1CCC[C@@H]1c1ccccc1 — 13-fold higher, 1740 nM
- CC(C)S(=O)(=O)N[C@@H]1CCC[C@@H]1c1ccc(I)cc1 (racemic) — 2.8-fold lower, 45.8 nM
- CC(C)S(=O)(=O)N[C@@H]1CCC[C@@H]1c1ccc(Cl)cc1 (racemic) — 1.9-fold higher, 247 nM
- CC(C)S(=O)(=O)N[C@@H]1CCC[C@@H]1c1ccc(Br)cc1 (racemic) — within 1.5-fold, 147 nM
- CC(C)S(=O)(=O)N[C@H]1CCC[C@@H]1c1ccccc1 — 4.2-fold higher, 551 nM
- CC(C)S(=O)(=O)N[C@@H]1CCC[C@@H]1c1ccc(F)c(F)c1 (racemic) — 8.5-fold higher, 1100 nM
- CC(C)S(=O)(=O)N[C@H]1CCC[C@@H]1c1ccc(I)cc1 — 4-fold lower, 32.8 nM
- CC(C)S(=O)(=O)N[C@@H]1CCC[C@@H]1c1cc(F)cc(F)c1 (racemic) — 2.2-fold higher, 281 nM
- CC(C)S(=O)(=O)N[C@@H]1CCC[C@@H]1c1ccc(Br)cc1 — 1.9-fold lower, 68 nM
- CC(C)S(=O)(=O)N[C@@H]1CCC[C@@H]1c1ccc(I)cc1 — 5.8-fold lower, 22.6 nM
- CC(C)S(=O)(=O)N[C@H]1CCC[C@@H]1c1ccc(Br)cc1 — 1.6-fold lower, 82.1 nM
- CC(C)S(=O)(=O)N[C@H]1CCC[C@@H]1c1ccc(I)cc1 (racemic) — within 1.5-fold, 93.1 nM
- CC(C)S(=O)(=O)N[C@@H]1CCC[C@@H]1c1ccc(C#N)cc1 — 3.1-fold higher, 403 nM
- CC(C)S(=O)(=O)N[C@@H]1CCC[C@@H]1c1cc(F)cc(F)c1 — within 1.5-fold, 118 nM
- CC(C)S(=O)(=O)N[C@@H]1CCC[C@@H]1c1cccc(F)c1 (racemic) — 4.8-fold higher, 621 nM
- CC(C)S(=O)(=O)N[C@@H]1CCC[C@@H]1c1ccc([N+](=O)[O-])cc1 (racemic) — within 1.5-fold, 190 nM

These compounds were tested against T1, Glutamate receptor 4 (assay: % potentiation of responses mediated by 100 uM L-glutamate in human transfected HEK293 cells expressing homomeric iGluR4 flip receptors at a dose of 3 uM.).
Type: functional, cell-based
Procedure, shortened: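 HEK293 cells stably expressing human iGluR4 flip, as confluent monolayers, loaded 60 min with 20 µM Fluo3-AM in HEPES-buffered saline (5 mM CaCl2, pH 7.1-7.3), then washed. Compound was added 5 min before 100 µM glutamate. Fluorescence was read just before glutamate and 3 min after. Potentiation at 3 µM, the highest dose tested, was expressed relative to 100 µM cyclothiazide (n = 1).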

Point of comparison: `CC(C)S(=O)(=O)N[C@@H]1CCC[C@H]1c1ccccc1`, Potentiation 6%. Against it:
- CC(C)S(=O)(=O)N[C@H]1CCC[C@H]1c1ccc(Br)cc1 — higher, 27%
- CC(C)S(=O)(=O)N[C@@H]1CCC[C@@H]1c1ccccc1 (racemic) — higher, 48%
- CC(C)S(=O)(=O)N[C@H]1CCC[C@H]1c1ccccc1 — lower, 2%
- CC(C)S(=O)(=O)N[C@H]1CCC[C@H]1c1cc(F)cc(F)c1 — lower, 5%
- CC(C)S(=O)(=O)N[C@H]1CCC[C@H]1c1ccc(I)cc1 — higher, 34%
- CC(CNS(=O)(=O)C(C)C)c1ccccc1 (racemic) — lower, 0%
- CC(C)S(=O)(=O)N[C@@H]1CCC[C@H]1c1ccc(Br)cc1 — lower, 2%
- CC(C)S(=O)(=O)N[C@H]1CCC[C@@H]1c1ccccc1 (racemic) — higher, 70%
- CC(C)S(=O)(=O)N[C@H]1CCC[C@H]1c1ccc(C#N)cc1 — higher, 17%
- CC(C)S(=O)(=O)N[C@@H]1CCC[C@H]1c1ccc(I)cc1 — higher, 12%
- CC(C)S(=O)(=O)N[C@@H]1CCC[C@@H]1c1ccc(F)cc1 (racemic) — higher, 57%
- CC(CNS(=O)(=O)C(C)C)c1ccc(Br)cc1 (racemic) — higher, 26%
